{
  "source": "ChEMBL document CHEMBL1157087",
  "about": "“Cytotoxic polyisoprenyl benzophenonoids from Garcinia subelliptica” (J Nat Prod, 2010)",
  "format_in_all_cases": "functional, cell-based",
  "key": {"KB [1]": {"tested_on": "KB", "assay": "Cytotoxicity against human vincristine-resistant KB cells overexpressing p-glycoprotein after 3 days by SRB assay", "conditions": "72 h", "procedure,_shortened": "(§1)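 Freshly trypsinized cells seeded at 1500–7500 per well, compound added from DMSO-diluted stock. After 3 days attached cells were fixed with cold 50% TCA, stained with 0.4% SRB, bound dye solubilized and read at 562 nm.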"}, "KB [2]": {"tested_on": "KB", "assay": "Cytotoxicity against human KB cells after 3 days by SRB assay", "conditions": "72 h", "procedure,_shortened": "as §1"}, "DU-145": {"tested_on": "DU-145", "assay": "Cytotoxicity against human DU145 cells after 3 days by SRB assay", "conditions": "DU-145, 72 h", "procedure,_shortened": "as §1"}, "A549": {"tested_on": "A549", "assay": "Cytotoxicity against human A549 cells after 3 days by SRB assay", "conditions": "A549, 72 h", "procedure,_shortened": "as §1"}},
  "data": [
    {"compound": "C=C(C)CCC(C[C@@]12C[C@H]3[C@@H](C=C(C)C)[C@@](C(=O)c4ccc(O)c(O)c4)(C1=O)C(=O)[C@@](CC=C(C)C)(C2=O)C3(C)C)C(=C)C", "note": "(some centres undefined)", "values": [
      {"measurement": "IC50", "setting": "KB [1]", "result": 5.6, "unit": "µg/mL"},
      {"measurement": "IC50", "setting": "KB [2]", "result": 5.7, "unit": "µg/mL"},
      {"measurement": "IC50", "setting": "DU-145", "result": 4.1, "unit": "µg/mL"},
      {"measurement": "IC50", "setting": "A549", "result": 4.2, "unit": "µg/mL"}
    ]},
    {"compound": "C=C(C)CCC(C[C@]12C[C@@H]3[C@H](C=C(C)C)[C@](C(=O)c4ccc(O)c(O)c4)(C1=O)C(=O)[C@](CC=C(C)C)(C2=O)C3(C)C)C(=C)C", "note": "(some centres undefined)", "values": [
      {"measurement": "IC50", "setting": "KB [1]", "result": 5.3, "unit": "µg/mL"},
      {"measurement": "IC50", "setting": "KB [2]", "result": 4.4, "unit": "µg/mL"},
      {"measurement": "IC50", "setting": "DU-145", "result": 4.2, "unit": "µg/mL"},
      {"measurement": "IC50", "setting": "A549", "result": 4.2, "unit": "µg/mL"}
    ]},
    {"compound": "C=C(C)CC[C@H]1C[C@@]23C[C@@H](CC=C(C)C)C(C)(C)[C@@](CC=C(C)C)(C(=O)C(C(=O)c4ccc(O)c(O)c4)=C2OC1(C)C)C3=O", "values": [
      {"measurement": "IC50", "setting": "KB [1]", "result": 5.2, "unit": "µg/mL"},
      {"measurement": "IC50", "setting": "KB [2]", "result": 4.9, "unit": "µg/mL"},
      {"measurement": "IC50", "setting": "DU-145", "result": 4.7, "unit": "µg/mL"},
      {"measurement": "IC50", "setting": "A549", "result": 4.5, "unit": "µg/mL"}
    ]},
    {"compound": "CC(C)=CCC1=C2O[C@H](C(C)(C)O)C[C@@]23C[C@H](CC=C(C)C)C(C)(C)[C@@](C(=O)C(C)C)(C1=O)C3=O", "values": [
      {"measurement": "IC50", "setting": "KB [1]", "result": "> 5", "unit": "µg/mL"},
      {"measurement": "IC50", "setting": "KB [2]", "result": "> 5", "unit": "µg/mL"},
      {"measurement": "IC50", "setting": "DU-145", "result": "> 5", "unit": "µg/mL"},
      {"measurement": "IC50", "setting": "A549", "result": "> 5", "unit": "µg/mL"}
    ]},
    {"compound": "C=C(C)CC[C@@H]1C[C@]23C[C@H](CC=C(C)C)C(C)(C)[C@](CC=C(C)C)(C(=O)C(C(=O)c4ccc(O)c(O)c4)=C2OC1(C)C)C3=O", "note": "[CYCLOXANTHOCHYMOL]", "values": [
      {"measurement": "IC50", "setting": "KB [1]", "result": 4.9, "unit": "µg/mL"},
      {"measurement": "IC50", "setting": "KB [2]", "result": 5, "unit": "µg/mL"},
      {"measurement": "IC50", "setting": "DU-145", "result": 3.7, "unit": "µg/mL"},
      {"measurement": "IC50", "setting": "A549", "result": 4.5, "unit": "µg/mL"}
    ]},
    {"compound": "C=C(C)[C@@H]1C[C@]23C[C@H](CC=C(C)C)C(C)(C)[C@](CC=C(C)C)(C(=O)C(C(=O)c4ccc(O)c(O)c4)=C2O[C@H]1C=C(C)C)C3=O", "note": "[GARCINIALIPTONE B]", "values": [
      {"measurement": "IC50", "setting": "KB [1]", "result": 6.6, "unit": "µg/mL"},
      {"measurement": "IC50", "setting": "KB [2]", "result": 5.7, "unit": "µg/mL"},
      {"measurement": "IC50", "setting": "DU-145", "result": 7.3, "unit": "µg/mL"},
      {"measurement": "IC50", "setting": "A549", "result": 6.7, "unit": "µg/mL"}
    ]},
    {"compound": "C=C(C)CC[C@H](C[C@@H]1C[C@@]2(CC=C(C)C)C(=O)C3=C(O[C@H](C(C)(C)O)C3)[C@](C(=O)c3ccc(O)c(O)c3)(C2=O)C1(C)C)C(=C)C", "note": "[GARCINIALIPTONE C]", "values": [
      {"measurement": "IC50", "setting": "KB [1]", "result": 4.9, "unit": "µg/mL"},
      {"measurement": "IC50", "setting": "KB [2]", "result": 3.4, "unit": "µg/mL"},
      {"measurement": "IC50", "setting": "DU-145", "result": 4.3, "unit": "µg/mL"},
      {"measurement": "IC50", "setting": "A549", "result": 4.3, "unit": "µg/mL"}
    ]},
    {"compound": "C=C(C)CC[C@H](C[C@@H]1C[C@]2(CC=C(C)C)C(=O)[C@@](C(=O)c3ccc(O)c(O)c3)(C(=O)C(CC=C(C)C)=C2O)C1(C)C)C(=C)C", "note": "[GARCINIALIPTONE D]", "values": [
      {"measurement": "IC50", "setting": "KB [1]", "result": 4.6, "unit": "µg/mL"},
      {"measurement": "IC50", "setting": "KB [2]", "result": 3.9, "unit": "µg/mL"},
      {"measurement": "IC50", "setting": "DU-145", "result": 3.3, "unit": "µg/mL"},
      {"measurement": "IC50", "setting": "A549", "result": 4.4, "unit": "µg/mL"}
    ]},
    {"compound": "CC(C)=CC[C@@H]1C[C@]23C[C@H](CC=C(C)C)C(C)(C)[C@](CC=C(C)C)(C(=O)C(C(=O)c4ccc(O)c(O)c4)=C2OC1(C)C)C3=O", "note": "[ISOXANTHOCHYMOL]", "values": [
      {"measurement": "IC50", "setting": "KB [1]", "result": 5.2, "unit": "µg/mL"},
      {"measurement": "IC50", "setting": "KB [2]", "result": 4.5, "unit": "µg/mL"},
      {"measurement": "IC50", "setting": "DU-145", "result": 4.2, "unit": "µg/mL"},
      {"measurement": "IC50", "setting": "A549", "result": 4.4, "unit": "µg/mL"}
    ]},
    {"compound": "CC(=O)O[C@H]1C(=O)[C@@]2(C)[C@H]([C@H](OC(=O)c3ccccc3)[C@]3(O)C[C@H](OC(=O)[C@H](O)[C@@H](NC(=O)c4ccccc4)c4ccccc4)C(C)=C1C3(C)C)[C@]1(OC(C)=O)CO[C@@H]1C[C@@H]2O", "note": "[PACLITAXEL]", "values": [
      {"measurement": "IC50", "setting": "KB [1]", "result": "> 0.085", "unit": "µg/mL"},
      {"measurement": "IC50", "setting": "KB [2]", "result": 0.002, "unit": "µg/mL"},
      {"measurement": "IC50", "setting": "DU-145", "result": 0.002, "unit": "µg/mL"}
    ]}
  ]
}
